Data taken from ChEMBL document CHEMBL4190245, “Caffeic Acid Phenethyl Ester from the Twigs of Cinnamomum cassia Inhibits Malignant Cell Transformation by Inducing c-Fos Degradation” (J Nat Prod, 2017).
Values belong to the molecule of their own block, whether it stands above or below them. Activity calls are given as the source filed them. The rule behind the calls is not given here.

Tests used:
Mus musculus [1] = organism: Mus musculus; test: Induction of proteasome-mediated c-fos degradation in EGF-stimulated mouse JB6 P+ cells assessed as inhibition of c-fos phosphorylation at S32 residue at 0.5 to 1 uM preincubated for 1 hr followed by EGF stimulation and measured after 15 mins by Western blot method
How it was run: (§1)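 JB6 P+ cells were serum-starved 24 h, pretreated 1 h with compound (0.5 and 1 μM), then stimulated with EGF (10 ng/mL) and harvested after 15 min. Lysates (10−60 μg protein) were run on SDS-PAGE and immunoblotted for phospho or total proteins, with chemiluminescent detection.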

Mus musculus [2] = organism: Mus musculus; test: Inhibition of EGF-induced mouse JB6 P+ cells transformation after 12 days by microscopy based soft agar assay; assay type: functional
How it was run: (§2)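 Soft agar: 8 × 10^3 cells/mL in 0.3% BME top agar with 10% FBS, compound and EGF or TPA, layered over 0.5% agar in BME with 10% FBS and the same additions; kept 1 to 2 weeks at 37 °C in 5% CO2, colonies counted by microscope; triplicate means ± SD.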

Mus musculus [3] = organism: Mus musculus; test: Inhibition of TPA-induced mouse JB6 P+ cells transformation after 14 days by microscopy based soft agar assay; assay type: functional; how it was run: as §2
[4] = Cytotoxicity against mouse JB6 P+ cells up to 10 uM after 24 to 48 hrs by CellTiter96 AQueous one solution assay; assay type: cell-based
How it was run: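 JB6 P+ cells seeded, incubated overnight, then switched to 0.1% FBS MEM and compound added; viability read by MTS reagent at 24 and 48 h; triplicate samples, means ± standard deviation.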

Mus musculus [5] = organism: Mus musculus; test: Inhibition of EGF-induced cell cycle progression in mouse epidermal JB6 P+ cells assessed as reduction in accumulation at G2/M phase at 0.25 to 1 uM preincubated for 1 hr followed by EGF challenge and measured after 24 hrs by propidium iodide staining-based FACS analysis; assay type: functional
How it was run: (§3)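 Seeded at 1.5 × 10^5 cells per 60 mm dish, starved 24 h in 0.1% FBS MEM, pretreated 1 h with compound, then EGF (10 ng/mL) for 24 h; cells fixed in cold 70% ethanol overnight, stained with RNase A and propidium iodide for 30 min at room temperature, analysed by flow cytometry; n = 3.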

Mus musculus [6] = organism: Mus musculus; test: Induction of proteasome-mediated c-fos degradation in EGF-stimulated mouse JB6 P+ cells assessed as reduction in c-fos activity at 0.25 to 1 uM preincubated for 1 hr followed by EGF stimulation
How it was run: (§4)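 The TransAM AP-1 family ELISA was run on cell extracts: wells coated with AP-1 binding oligonucleotide, probed with a c-Fos or p-c-Jun specific primary antibody, then an HRP secondary, and absorbance read at 450 nm; n = 3.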

[7] = target: Transcription factor Jun (Mus musculus) (UniProt P05627); test: Effect on phosphorylated c-jun in EGF-stimulated mouse JB6 P+ cells at 0.25 to 1 uM preincubated for 1 hr followed by EGF stimulation; how it was run: as §4
Mus musculus [8] = organism: Mus musculus; test: Inhibition of ERK phosphorylation at T202/Y204 residue in EGF-stimulated mouse JB6 P+ cells at 0.5 to 1 uM preincubated for 1 hr followed by EGF stimulation and measured after 15 mins by Western blot method; how it was run: as §1
Mus musculus [9] = organism: Mus musculus; test: Inhibition of RSK phosphorylation at T359/S363 residue in EGF-stimulated mouse JB6 P+ cells at 0.5 to 1 uM preincubated for 1 hr followed by EGF stimulation and measured after 15 mins by Western blot method; how it was run: as §1
Mus musculus [10] = organism: Mus musculus; test: Inhibition of CREB phosphorylation at S133 residue in EGF-stimulated mouse JB6 P+ cells at 0.5 to 1 uM preincubated for 1 hr followed by EGF stimulation and measured after 15 mins by Western blot method; how it was run: as §1
Mus musculus [11] = organism: Mus musculus; test: Inhibition of EGF-induced c-fos mRNA expression in mouse JB6 P+ cells at 0.5 to 1 uM preincubated for 1 hr followed by EGF stimulation and measured after 15 mins by real-time PCR method; assay type: functional, cell-based
How it was run: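 Compound given 1 h before EGF (10 ng/mL); total RNA extracted 15 min later, reverse-transcribed and c-fos quantified by SYBR Green real-time PCR (95 °C 10 min, then 40 cycles of 95 °C 15 s and 59 °C 1 min); n = 3.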

Mus musculus [12] = organism: Mus musculus; test: Induction of proteasome-mediated c-fos degradation in EGF-stimulated mouse JB6 P+ cells assessed as reduction in c-fos protein level at 1 uM preincubated for 1 hr followed by EGF stimulation for 15 mins in presence of 10 uM proteasome inhibitor MG132 by Western blot method
How it was run: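 Cells serum-starved 24 h, pretreated with MG132 (10 μM) plus compound (0.5 and 1 μM), collected 15 min after EGF (10 ng/mL); lysates immunoblotted for c-Fos.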

Mus musculus [13] = organism: Mus musculus; test: Inhibition of EGF-induced cell cycle progression in mouse epidermal JB6 P+ cells assessed as accumulation at G1 phase at 0.25 to 1 uM preincubated for 1 hr followed by EGF challenge measured after 24 hrs by propidium iodide staining-based FACS analysis; assay type: functional; how it was run: as §3
Mus musculus [14] = organism: Mus musculus; test: Induction of proteasome-mediated c-fos degradation in EGF-stimulated mouse JB6 P+ cells assessed as reduction in total c-fos protein level at 0.5 to 1 uM preincubated for 1 hr followed by EGF stimulation and measured after 15 mins by Western blot method; how it was run: as §1
Mus musculus [15] = organism: Mus musculus; test: Induction of proteasome-mediated c-fos degradation in EGF-stimulated mouse JB6 P+ cells assessed as reduction in c-fos protein level at 1 uM preincubated for 1 hr followed by EGF stimulation for 15 mins by Western blot method; how it was run: as §1
Mus musculus [16] = organism: Mus musculus; test: Inhibition of EGF-induced mouse JB6 P+ cells transformation at 0.25 to 2 uM after 12 days by microscopy based soft agar assay; assay type: functional; how it was run: as §2
Mus musculus [17] = organism: Mus musculus; test: Inhibition of TPA-induced mouse JB6 P+ cells transformation at 0.25 to 2 uM after 14 days by microscopy based soft agar assay; assay type: functional; how it was run: as §2
Mus musculus [18] = organism: Mus musculus; test: Inhibition of EGF-induced cell cycle progression in mouse epidermal JB6 P+ cells assessed as reduction in accumulation at G2/M phase at 0.5 to 1 uM preincubated for 1 hr followed by EGF challenge and measured after 24 hrs by propidium iodide staining-based FACS analysis; assay type: functional; how it was run: as §3
Mus musculus [19] = organism: Mus musculus; test: Induction of proteasome-mediated c-fos degradation (unknown origin) expressed in EGF-stimulated mouse JB6 P+ cells co-expressing AP1-lucifearse assessed as inhibition of AP-1 activation preincubated for 1 hr followed by EGF stimulation for 4 hrs by luciferase reporter gene assay; assay type: cell-based
How it was run: (§5)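 JB6 P+ cells stably carrying an AP-1 luciferase reporter (kept in 5% FBS MEM with 200 μg/mL G418) were starved 24 h in 0.1% FBS MEM, given compound 1 h before EGF (10 ng/mL) or TPA (20 ng/mL), lysed in phosphate/Triton buffer pH 7.8 and read for firefly luciferase; n = 3.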

Mus musculus [20] = organism: Mus musculus; test: Induction of proteasome-mediated c-fos degradation (unknown origin) expressed in TPA-stimulated mouse JB6 P+ cells co-expressing AP1-lucifearse assessed as inhibition of AP-1 activation preincubated for 1 hr followed by TPA stimulation for 4 hrs by luciferase reporter gene assay; assay type: cell-based; how it was run: as §5
Mus musculus [21] = organism: Mus musculus; test: Inhibition of EGF-induced cell cycle progression in mouse epidermal JB6 P+ cells assessed as accumulation at G1 phase at 0.5 to 1 uM preincubated for 1 hr followed by EGF challenge measured after 24 hrs by propidium iodide staining-based FACS analysis; assay type: functional; how it was run: as §3

Sequence of Transcription factor Jun (Mus musculus) (P05627 whole entry): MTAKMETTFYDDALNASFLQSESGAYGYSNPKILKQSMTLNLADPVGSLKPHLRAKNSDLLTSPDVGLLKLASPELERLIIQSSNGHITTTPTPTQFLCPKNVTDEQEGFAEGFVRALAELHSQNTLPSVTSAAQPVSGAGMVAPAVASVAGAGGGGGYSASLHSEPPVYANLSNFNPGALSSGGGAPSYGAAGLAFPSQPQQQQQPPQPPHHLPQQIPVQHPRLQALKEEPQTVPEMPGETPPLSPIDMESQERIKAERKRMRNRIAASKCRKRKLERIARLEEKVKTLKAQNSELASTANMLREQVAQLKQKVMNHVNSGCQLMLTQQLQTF

- Activity (Mus musculus [1]): Active
- Activity (Mus musculus [6]): Active
- Activity [7]: inactive
- inhibition (Mus musculus [8]): inactive
- inhibition (Mus musculus [9]): inactive
- inhibition (Mus musculus [10]): inactive
- Activity (Mus musculus [12]): inactive
- Activity (Mus musculus [14]): Active
- Activity (Mus musculus [15]): Active
SMILES: O=C(/C=C/c1ccc(O)c(O)c1)OCCc1ccccc1 [CAFFEIC ACID PHENETHYL ESTER]
- inhibition (Mus musculus [2]): Dose-dependent effect
- inhibition (Mus musculus [3]): Dose-dependent effect
- Activity [4]: Non-Toxic
- inhibition (Mus musculus [5]): Active
- inhibition (Mus musculus [11]): inactive
- inhibition (Mus musculus [13]): Active

- Activity (Mus musculus [1]): inactive
- Activity (Mus musculus [14]): inactive
SMILES: O=C(O)/C=C/c1ccc(O)c(O)c1 [CAFFEIC ACID]
- inhibition (Mus musculus [16]): inactive
- inhibition (Mus musculus [17]): inactive
- Activity [4]: Non-Toxic
- inhibition (Mus musculus [18]): inactive
- Activity (Mus musculus [19]): inactive
- Activity (Mus musculus [20]): inactive
- inhibition (Mus musculus [21]): inactive
